Source: PubChem
HNF4A DNA FP: change in binding of human HNF4 alpha to DNA; P41235; HNF4a-FITC DNA binding, fluorescence polarization, 1 h; activity change, % at 10 µM; 0.3% of 360,000 active; AID 1224865; in the data active = activity change above about 30%, passing the limit was not always enough
SENP1 FRET inh: SENP1 (human) catalytic domain inhibition; 0.21% of 360,000 active; AID 624204; inhibition, % at 10 µM; recombinant SENP1 catalytic domain, CyPet-SUMO1-YPet FRET cleavage;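 active = inhibition at least 30% at 10 µM, raw YFP signal under a set limit, fluorescence ratio 0.5 to 1.5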;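 also: 0% = enzyme with DMSO and 100% = no enzyme wells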
Target sequence (Q9P0U3 419-644 limits assumed): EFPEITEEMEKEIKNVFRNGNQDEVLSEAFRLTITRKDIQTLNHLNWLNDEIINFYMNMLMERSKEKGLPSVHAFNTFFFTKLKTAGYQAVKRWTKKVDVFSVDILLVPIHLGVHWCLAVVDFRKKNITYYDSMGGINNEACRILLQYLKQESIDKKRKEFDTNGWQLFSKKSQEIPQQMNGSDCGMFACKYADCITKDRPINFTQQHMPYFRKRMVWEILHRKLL
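Test system: human SENP1 catalytic domain; medium: Tris pH 8 buffer plus EDTA, NaCl, BME, BSA, NP40, catalase; incubation: 50 min reaction at room temperature; technique: FRET, CFP and YFP emission; controls: no-enzyme low control and enzyme-plus-DMSO high control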
TPT1 inh: blocks Candida albicans tRNA 2'-phosphotransferase. 0.81% of 300,000 active. AID 1962. recombinant caTPT1, FP RNA substrate dephosphorylation. inhibition, % at 5 µM;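 active = inhibition above the mean of all tested compounds plus 3 SD, set per screening campaign, cut at about 24% in these data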;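 also: plate controls were DMSO alone for no effect and ferristatin control at 100 nM for full effect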
Rpn11 block: inhibitors of human proteasome Rpn11; O00487; human 26S proteasome, Ub4-pepOG fluorescence polarization; 20S core pre-blocked with epoxomicin; inhibition, % at 20 µM; 0.59% of 360,000 active; AID 588493;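 active = inhibition at 20 µM, scaled to each plate's controls, above about 33%, limit read from the data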
Target sequence (O00487 whole entry, looked up): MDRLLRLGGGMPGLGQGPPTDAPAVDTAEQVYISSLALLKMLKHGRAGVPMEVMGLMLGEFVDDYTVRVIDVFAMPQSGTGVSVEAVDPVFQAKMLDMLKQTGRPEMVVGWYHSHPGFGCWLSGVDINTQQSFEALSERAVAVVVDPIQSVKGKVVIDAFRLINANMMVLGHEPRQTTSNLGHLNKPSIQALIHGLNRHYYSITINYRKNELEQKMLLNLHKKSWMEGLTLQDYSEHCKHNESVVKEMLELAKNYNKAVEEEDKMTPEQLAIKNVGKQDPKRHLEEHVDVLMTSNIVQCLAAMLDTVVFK
CSN inh: inhibitors of human CSN-mediated cullin deneddylation; inhibition, % at 12.5 µM; 0.38% of 360,000 active; Purified CSN, SCF-Nedd8-OG deneddylation, fluorescence polarization; AID 651999; Q92905;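 active = pattern-corrected inhibition above about 35%, with an unprinted fluorescence ratio check between 0.5 and 1.5, limit read from the data, passing the limit was not always enough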;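 also: 0% = enzyme with substrate and 100% = substrate without enzyme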
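Detection – fluorescence polarization · System – HEK293T-derived human Csn5 enzyme · Controls – substrate-only high control, full reaction low control · Timing – 90 min, room temperature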
TPT1 inh confirm: TPT1 (C. albicans) inhibition, confirmation; shares compounds with TPT1 inh; recombinant caTPT1, fluorescence polarization, RNase T1 coupled; inhibition, % at 5 µM; 74% of 2,400 active; AID 2149;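 active = inhibition above the primary screen limit, the mean inhibition of all tested compounds plus 3 SD, cut at about 25% in these data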
RNase T1 inh: counter-screen for TPT1 inhibitors: inhibitors of Aspergillus oryzae RNase T1; shares compounds with TPT1 inh; inhibition, % at 5 µM; RNase T1 cleavage, fluorescence polarization, 1536-well; 83% of 2,400 active;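 active = inhibition above the solvent-only control well mean plus 3 SD, limit set per screening run, cut at about 23% in these data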;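 also: plate controls were DMSO wells with enzyme for no effect and wells without RNase T1 for full effect; inhibitors block cleavage so intact labeled substrate keeps polarization high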
Target sequence (P00651 whole entry, looked up): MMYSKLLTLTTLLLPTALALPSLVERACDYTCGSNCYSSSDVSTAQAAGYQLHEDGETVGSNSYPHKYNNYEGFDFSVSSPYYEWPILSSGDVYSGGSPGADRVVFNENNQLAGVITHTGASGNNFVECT
Numbers without * were called inactive; . = not tested or not shown. Shown are actives, neighbours in structure and some others; about 1.6% of the full set was active somewhere.

SMILES | HNF4A DNA FP | SENP1 FRET inh | TPT1 inh | Rpn11 block | CSN inh | TPT1 inh confirm | RNase T1 inh
Cn1cccc1/C=C1\SC(=S)N(NC(=O)c2ccccc2)C1=O | 86* | -81 | 89* | . | 34 | 91* | 111*
CC(Nc1ccc(Cl)cc1)c1cc(Cl)ccc1O (centres undefined) | 10 | 1 | -4 | 0 | -3 | . | .
O=C(CCCCn1c(=O)c2ccccc2n(Cc2ccccc2F)c1=O)NC1CCN(Cc2ccccc2)CC1 | 0 | 0 | 1 | 2 | -1 | . | .
N=c1oc2cc(O)ccc2cc1C(=O)Nc1nc2ccccc2s1 | 31 | -28 | 65* | . | 41 | 70* | 75*
COC(=O)[C@@]12CCCCN1[C@H](c1ccc(-c3cccc(Cl)c3)c(OC)c1)[C@H]1C(=O)N(C)C(=O)[C@H]12 | 0 | -2 | 4 | -3 | 0 | . | .
Oc1cccc(Nc2c3ccccc3nc3ccccc23)c1 | -3 | -166 | 54* | -17 | -5 | 4 | 11
CC1=Nc2ccccc2/C1=C/c1c(C)[nH]c2ccccc12 | 4 | -13 | . | 10 | -4 | . | .
Oc1ccc2c(c1)OCC1(O)Cc3cc(O)c(O)cc3C21 (centres undefined) | -8 | 31* | . | -72 | 1 | . | .
C=CCN1C(=O)/C(=C2/Sc3ccccc3N2CC)SC1=S | -1 | -25 | 5 | . | 2 | . | .
CCc1c(-c2ccccc2F)ncn1Cc1cccc(-c2ccccc2)c1 | 5 | -2 | . | . | 2 | . | .
CN(c1ccccc1)c1ccc(/C=C/[N+](=O)[O-])cc1 | 2 | 10 | 42* | 20 | 6 | 55* | 71*
N#C/C(=C\c1ccc(N2CCOCC2)o1)c1nc2ccccc2[nH]1 | 34 | -16 | 182* | . | -21 | 158* | 144*
Cc1ccccc1Nc1c(-c2ccccn2)nc2ccccn12 | -4 | 0 | -2 | 8 | -3 | . | .
O=C(N/N=C/c1sc2ccccc2c1O)c1ccccc1 | 134 | -29 | 135* | . | 103 | 135* | 128*
C[C@H](CO)N1C[C@H](C)[C@@H](CN(C)Cc2ccc(F)cc2)Oc2ncc(Br)cc2C1=O | 0 | 0 | . | -4 | -3 | . | .
CCCCOc1ccccc1C(=O)N(Cc1ccco1)C1CCS(=O)(=O)C1 (centres undefined) | 4 | 1 | -3 | -6 | 2 | . | .
O=c1cc(O)c2sc3nc(-c4cccnc4)cc(C(F)(F)F)c3c2[nH]1 | 12 | 43 | 32* | 32 | 11 | 28* | 40*
COc1cc([N+](=O)[O-])cc(/C=N/NC(=O)c2ccc(C)nc2)c1O | -1 | -8 | 9 | -3 | 5 | . | .
Cc1cccc(C(=O)N2CCNC(=O)C2CC(=O)Nc2cccc(Cl)c2)c1 (centres undefined) | 1 | 2 | 24* | -11 | 0 | -2 | 3
O=C(NN1C(=O)/C(=C\c2cccnc2)SC1=S)C(c1ccccc1)c1ccccc1 | 1 | 3 | -1 | 17 | -7 | . | .
c1ccc(Oc2cnc3ccccc3n2)cc1 | -5 | 2 | -4 | -2 | 8 | . | .
COc1ccc2[nH]cc(CCNS(=O)(=O)c3ccc(F)cc3)c2c1 | 1 | -2 | 2 | 2 | 1 | . | .
O=C(NN1C(=O)/C(=C/c2cccs2)SC1=S)c1ccccc1 | 1 | -4 | -1 | 8 | 3 | . | .
CCc1ccc(/C=C2\SC(=S)N(CCCC(=O)NC3=NCCS3)C2=O)cc1 | -2 | 1 | . | 3 | -2 | . | .
Cc1ccc2c(c1)C(=O)CCN2 | 1 | 30 | -7 | 2 | -6 | . | .
SMILES | HNF4A DNA FP | SENP1 FRET inh | TPT1 inh | Rpn11 block | CSN inh | TPT1 inh confirm | RNase T1 inh
ClC(CCN1CCN(Cc2ccccc2)CC1)c1ccccc1 (centres undefined) | -1 | -2 | -1 | -2 | 1 | . | .
CCOC(=O)N1CCN(C(=O)COc2cc(=O)n(CC)c3ccccc23)CC1 | 0 | 2 | 5 | -4 | 1 | . | .
Nc1ccn([C@@H]2O[C@H](CNC(=O)[C@@H](Cc3cn(COCc4ccccc4)cn3)NC=O)[C@@H](O)[C@H]2O)c(=O)n1 | 4 | 1 | . | 1 | 2 | . | .
CCCC(=O)NCc1nc2ccccc2n1CC(=O)c1ccccc1 | 2 | 2 | -5 | -8 | -1 | . | .
CC(Oc1cccc(Cl)c1)C(=O)Nc1ccc(S(=O)(=O)N(C)C2CCN(C)CC2)cc1 (centres undefined) | 0 | 0 | . | -3 | 3 | . | .
O=C(N/C=C/c1ccco1)OCc1ccccc1 | 14 | -11 | 31* | 36* | 3 | 19 | 31*
Cc1cc(=O)n(C(C)Cc2ccccc2)n1C(C)Cc1ccccc1 (centres undefined) | 2 | 2 | . | -3 | -7 | . | .
O=C(Nc1ccccc1F)C(=Cc1sc(N2CCOCC2)nc1-c1ccccc1)C(=O)Nc1ccccc1F | -55 | -25 | 48* | -64 | -15 | -24 | -3
COc1ccc(N/C=C2\CCc3ccccc3C2=O)cc1 | 22 | -36 | 51* | . | 18 | 59* | 71*
Cc1cc(O)c2c(c1)C(=O)c1cc(O)cc(O)c1C2=O | 14 | 11 | 27* | 8 | 7 | 44* | 61*
N#Cc1c(N)sc2c1CCN(CCc1ccccc1)C2 | 44 | -22 | 75* | . | 27 | 71* | 82*
O=C(OCCc1cc2ccccc2c(=O)o1)c1ccco1 | 0 | 1 | . | -2 | -1 | . | .
Cc1ccc(Cl)c(OCC(=O)Nc2cc(S(=O)(=O)N3CCOCC3)ccc2N2CCCC2)c1 | 0 | -1 | 4 | 2 | 1 | . | .
N#C/C(=C/N1CCOCC1)c1ccccc1 | -2 | 1 | -2 | -5 | -6 | . | .
CCCCn1c(-c2csc(C(C)C)c2)n[nH]c1=S | -2 | 0 | 61* | 3 | -12 | 6 | 8
CN(C)CCNC(=O)/C(=C/c1ccc(-c2ccc(Cl)cc2)o1)NC(=O)c1ccccc1 | -2 | -9 | 41* | -10 | -10 | 8 | 12
O=c1c(O)c(-c2cccs2)oc2ccccc12 | -7 | -22 | 25* | -3 | -1 | 25* | 36*
COC(=O)c1ccnc(/C=N/O)c1 | 0 | 2 | 50* | 0 | 4 | 7 | 7
O=C1S/C(=C/c2ccc(N3CCOCC3)o2)C(=O)N1Cc1ccc(F)cc1 | 187 | -32 | 136* | . | 132 | 163* | 162*
Nc1c(C(=O)c2ccccc2)sc2nsc(SCCN3CCCC3)c12 | 38* | -39 | 48* | . | 25 | 47* | 56*
O=C(Nc1nc2ccc(F)cc2s1)c1cccc(S(=O)(=O)N2CCc3ccccc32)c1 | 2 | -2 | -3 | 6 | -2 | . | .
COC(=O)[C@H](Cc1ccccc1)NC(=O)Cn1ccc(NC(=O)OCc2ccccc2)nc1=O | -1 | 0 | . | -29 | 4 | . | .
